Results from paper PMC4133170 (Biochimica et biophysica acta, 2014).

Assays:
LRP1 [1] = details: in vivo administration of 100 μg over 26 h, FVB wild type mice; cited from earlier work
hCMEC/D3 cells = test: MTT cytotoxicity assay; type: cell-based, human
LRP1 [2] = test: Western blot of LRP1 expression in hCMEC/D3 cells; type: cell-based, human; details: 24 h, 100 nM monomeric Aβ40 or 50 nM Aβ42 oligomers, n = 3
In short: (§1)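 hCMEC/D3 cells (1 × 10⁶ per 100 mm dish) grown to 70% confluence, then given 24 h of control media, 100 nM Aβ40 monomer, 50 nM Aβ42 oligomer or both. Lysed in RIPA with protease inhibitors; 25 μg protein on 8% Bis-Tris/MOPS gel, nitrocellulose, 2% BSA block. Overnight primary: LRP1 1:1500, RAGE 1:200, GAPDH 1:3000. HRP secondary 1:5000; bands quantified; three independent blots.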

RAGE = test: Western blot of RAGE expression in hCMEC/D3 cells; type: cell-based, human; details: 24 h, 100 nM monomeric Aβ40 or 50 nM Aβ42 oligomers, n = 3
In short: as §1

In the case of “Aβ42 monomers: human sequence Aβ42 monomers administered in vivo in a cited study”, the “LRP1 expression in brain tissue” value (LRP1 [1]) is given as “significant reduction in LRP1 expression”.
With “Aβ40 monomer: synthetic Aβ40 peptide (AnaSpec), HFIP film dissolved in media and used immediately” the “decrease in viability of hCMEC/D3 (MTT)” value (hCMEC/D3 cells; 24 h treatment with 250 nM Aβ40 monomer, mean of n = 3 independent experiments) was 14–17%, the “MTT assay result versus control” value (hCMEC/D3 cells; 24 h treatment, Aβ40 monomers at 50 and 100 nM, n = 3) was “comparable to control treated cells” and the “reduction of LRP1 expression” value (LRP1 [2]) was “not observed”. The “alteration in RAGE protein expression” value (RAGE) was “did not show any significant alterations”.
